In ChEMBL document CHEMBL1138907, “Synthesis, hydrolyses and dermal delivery of N-alkyl-N-alkyloxycarbonylaminomethyl (NANAOCAM) derivatives of phenol, imide and thiol containing drugs” (Bioorg Med Chem Lett, 2006):
Values after ≈ are worked out from the molar mass of the structure shown.

Tests used:
[1] = Half life of the compound; assay type: ADME
Summary of the method: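 Hydrolysis in aqueous buffer, followed by UV absorbance in a cuvette at about 10^-5 M final substrate. For the phenol derivatives, runs were at 46 °C in pH 8.8 buffer because hydrolysis at 32 °C was too slow. Half-lives were taken from plots of log(A∞ − At), or its negative, versus time.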

[2] = Dissociation constant, pKa of the compound; assay type: physicochemical
[3] = Ratio for partition coefficient, log K in IPM to buffer at pH 4; assay type: physicochemical; conditions: IPM/pH 4.0 buffer
[4] = Aqueous solubility of the compound; assay type: physicochemical; conditions: water
[5] = Solubility in IPM; assay type: physicochemical

## COC(=O)N(C)COC(=O)c1ccc(N(C)C)cc1
[1]
  half-life: 0.00367 h
[2]
  pKa: 5.03

## COC(=O)N(C)COc1ccc(C(C)=O)cc1
[1]
  half-life: 3.15 h
[2]
  pKa: 8.05

## COC(=O)N(C)CSc1[nH]cnc2ncnc1-2
[3]
  log K: 0.03
[1]
  half-life: 0.317 h
[2]
  pKa: 7.5
[4]
  solubility: 1450 µM (≈ 367 µg/mL)
[5]; IPM, read-out: Solubility
  solubility: 1350 µM (≈ 342 µg/mL)

## COC(=O)c1ccc(OCN(C)C(=O)OC)cc1
[1]
  half-life: 4.83 h
[2]
  pKa: 8.47

## COC(=O)N(C)COc1ccc(C#N)cc1
[1]
  half-life: 2.48 h
[2]
  pKa: 7.95

## CCOC(=O)c1ccc(N(COc2ccc([N+](=O)[O-])cc2)C(=O)OC)cc1
[1]
  half-life: > 24 h

## COC(=O)N(COc1ccc([N+](=O)[O-])cc1)c1ccc(OC)cc1
[1]
  half-life: 6.67 h

## COC(=O)N(C)COc1ccc(NC(C)=O)cc1
[3]
  log K: -0.45
[1]
  half-life: 60 h
[2]
  pKa: 9.5
[4]
  solubility: 45700 µM (≈ 11500 µg/mL)
[5]; IPM, read-out: Solubility
  solubility: 14100 µM (≈ 3560 µg/mL)

## COC(=O)N(C)COc1ccc([N+](=O)[O-])cc1
[1]
  half-life: 0.367 h
[2]
  pKa: 7.14

## COC(=O)N(C)COc1ccc(C=O)cc1
[1]
  half-life: 1.25 h
[2]
  pKa: 7.66

## COC(=O)N(C)COc1ccccc1C=O
[1]
  half-life: 0.2 h
[2]
  pKa: 6.79

## COC(=O)N(C)Cn1cnc2c1c(=O)n(C)c(=O)n2C
[3]
  log K: -0.04
[1]
  half-life: 7 h
[2]
  pKa: 8.6
[4]
  solubility: 9330 µM (≈ 2620 µg/mL)
[5]; IPM, read-out: Solubility
  solubility: 2690 µM (≈ 757 µg/mL)

## COC(=O)N(COc1ccc([N+](=O)[O-])cc1)c1ccccc1
[1]
  half-life: 8.65 h

## CC(=O)Nc1ccc(O)cc1 [ACETAMINOPHEN]
[3]
  log K: -1.72
[4]
  solubility: 100000 µM (≈ 15100 µg/mL)
[5]
  solubility: 1910 µM (≈ 289 µg/mL)

## Sc1ncnc2nc[nH]c12 [MERCAPTOPURINE ANHYDROUS]
[3]
  log K: -1.75
[4]
  solubility: 1120 µM (≈ 170 µg/mL)
[5]; IPM, read-out: Solubility
  solubility: 20 µM (≈ 3.04 µg/mL)

## Cn1c(=O)c2[nH]cnc2n(C)c1=O.O [THEOPHYLLINE]
[3]
  log K: -0.51
[4]
  solubility: 46000 µM
[5]; IPM, read-out: Solubility
  solubility: 340 µM
